Test results as given in ChEMBL document CHEMBL4665767, “Synthesis and biological evaluation of semi-synthetic albocycline analogs” (2020).
Converted amounts (≈) assume the structure as drawn. One block for each molecule: values may come before it. The source made the active and inactive calls. No cut-off for these calls is given here.

Columns and labels:
Staphylococcus aureus [1] = assay: Antibacterial activity against methicillin sensitive Staphylococcus aureus UAMS1; assay type: functional
Procedure, shortened: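 Broth microdilution in Mueller Hinton broth; DMSO stocks (12.8 mg/mL) serially diluted, 2 µL added per well, giving up to 256 µg/mL. Inoculum grown at 37 °C, 200 rpm to OD600 0.18, diluted to final 3x10^5 cells/mL, count confirmed by plating. Technical duplicate; 16-24 h at 37 °C; MIC = lowest concentration with visual growth inhibition.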

Staphylococcus aureus [2] = assay: Antibacterial activity against methicillin resistant Staphylococcus aureus USA300; assay type: functional
Procedure, shortened: (§1)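 Broth microdilution MIC in Mueller Hinton broth. Stocks 12.8 mg/mL in DMSO, serially diluted twofold, 2 µL added per well (top final 256 µg/mL). Inoculum grown at 37 °C, 200 rpm to OD600 0.18, then diluted to 3x10^5 cells/mL final, checked by plate count. Incubated 16-24 h at 37 °C, technical duplicates. MIC read as lowest concentration with visible growth inhibition.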

Pseudomonas aeruginosa = assay: Antibacterial activity against Pseudomonas aeruginosa; assay type: functional, organism-based
Procedure, shortened: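 Twofold serial dilutions in 96-well microtiter plates from a 10 mg/mL DMSO starting concentration; DMSO solvent control, kanamycin positive control. Wells inoculated with 1:100 dilution of overnight cultures (P. aeruginosa strain PA10). Incubated 37 °C for 24 h; MIC scored as lowest well showing growth inhibition.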

Acinetobacter baumannii = assay: Antibacterial activity against Acinetobacter baumannii; assay type: functional, organism-based
Escherichia coli = assay: Antibacterial activity against Escherichia coli; assay type: functional, organism-based
Staphylococcus aureus [3] = assay: Potency index, ratio of albocycline MIC to test compound MIC for methicillin resistant Staphylococcus aureus USA300; assay type: functional
Staphylococcus aureus [4] = assay: Antibacterial activity against vancomycin-resistant Staphylococcus aureus; assay type: functional; procedure, shortened: as §1
Staphylococcus aureus [5] = assay: Antibacterial activity against vancomycin-intermediate Staphylococcus aureus; assay type: functional; procedure, shortened: as §1
Staphylococcus aureus [6] = assay: Antibacterial activity against methicillin resistant Staphylococcus aureus; assay type: functional; procedure, shortened: as §1

MIC (Staphylococcus aureus [1]): 32 µg/mL (≈ 98.6 µM)
Compound: CO[C@H]1/C=C/[C@@](C)(O)/C=C/C(=O)O[C@H](C)[C@@H](C)CC/C=C/1CO

Compound: CO[C@H]1/C=C/[C@@](C)(O)/C=C/C(=O)O[C@H](C)[C@@H](C)CC/C=C/1COP(=O)(Oc1ccccc1)Oc1ccccc1
MIC (Staphylococcus aureus [2]): > 256 µg/mL
MIC (Staphylococcus aureus [1]): > 256 µg/mL

Compound: CO[C@H]1/C=C/[C@@](C)(O)C(SCCN)CC(=O)O[C@H](C)[C@@H](C)CC/C=C/1C (mixture of isomers)
Activity (Pseudomonas aeruginosa): inactive
MIC (Staphylococcus aureus [2]): 256 µg/mL
MIC (Staphylococcus aureus [1]): 128 µg/mL
Activity (Acinetobacter baumannii): inactive
Activity (Escherichia coli): inactive

Compound: CO[C@H]1/C=C/[C@@](C)(OC(=O)c2ccc(F)cc2)/C=C/C(=O)O[C@H](C)[C@@H](C)CC/C=C/1C
MIC (Staphylococcus aureus [2]): 1 µg/mL (≈ 2.32 µM)
MIC (Staphylococcus aureus [1]): 1 µg/mL (≈ 2.32 µM)
Ratio (Staphylococcus aureus [3]): 2

Compound: CO[C@H]1/C=C/[C@@](C)(O)/C=C/C(=O)O[C@H](C)[C@@H](C)CC/C=C/1C
MIC (Staphylococcus aureus [4]): 0.5 µg/mL (≈ 1.62 µM)
MIC (Staphylococcus aureus [2]): 2 µg/mL (≈ 6.48 µM)
MIC (Staphylococcus aureus [5]): 0.5 µg/mL (≈ 1.62 µM)
MIC (Staphylococcus aureus [1]): 2 µg/mL (≈ 6.48 µM)
MIC (Staphylococcus aureus [6]): 0.5 µg/mL (≈ 1.62 µM)

MIC (Staphylococcus aureus [1]): 32 µg/mL (≈ 99.3 µM)
Compound: CO[C@H]1/C=C/[C@@](C)(O)/C=C/C(=O)O[C@H](C)[C@@H](C)CC/C=C/1C=O

MIC (Staphylococcus aureus [1]): > 256 µg/mL
Compound: C#CCO[C@@]1(C)/C=C/C(=O)O[C@H](C)[C@@H](C)CC/C=C(\C)[C@@H](OC)/C=C/1

MIC (Staphylococcus aureus [1]): 128 µg/mL (≈ 378 µM)
Compound: COC/C1=C\CC[C@H](C)[C@@H](C)OC(=O)/C=C/[C@](C)(O)/C=C/[C@@H]1OC

Compound: C/C1=C\CC[C@H](C)[C@@H](C)OC(=O)/C=C/[C@](C)(O)/C=C/[C@@H]1O
MIC (Staphylococcus aureus [2]): 4 µg/mL (≈ 13.6 µM)
MIC (Staphylococcus aureus [1]): 8 µg/mL (≈ 27.2 µM)
